These results are taken from ChEMBL document CHEMBL3046895, “Molecular mechanism of enantioselective inhibition of acetolactate synthase by imazethapyr enantiomers” (J Agric Food Chem, 2010).

Each structure is given as a SMILES string. The source made the active and inactive calls. No cut-off for these calls is given here.

What all share (assay type): protein assay
Assay [1] addresses T1, Acetolactate synthase (Zea mays) (UniProt Q41768+Q41769). As to the kind of experiment: Inhibition of in vitro ALS activity of Zea mays (maize) at 200 ug/L at 37 degC. In short, it runs like this:
(§1)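 ALS came from uppermost-expanded leaves of 5-day maize seedlings, using a 50% (NH4)2SO4 pellet. Inhibitor was dried from acetone in the tubes at 0, 0.04, 0.2, 1, 5 and 25 mg L-1. The assay used 30 mM pyruvate, 1 mM MgCl2, 1 mM TPP, 20 μM FAD and 50 mM K-phosphate at pH 7, run for 1 h at 37 °C. It was stopped with H2SO4, decarboxylated for 15 min at 60 °C, developed with creatine/α-naphthol, and read at A520.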

Assay [2] deals with T1, Acetolactate synthase (Zea mays). As to the kind of experiment: Inhibition of in vitro ALS activity in first leaf of the plant grew out Zea mays (maize) seedlings measured at 520 OD/ mg of protein/hr at 800 ug/L at 37 degC. Summed up: (§2)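 Maize seedlings were treated in vivo, once the first leaf emerged, with herbicide in distilled water at 0, 100, 200, 400 and 800 μg L-1. Uppermost-expanded leaves were harvested 24 h later. ALS was extracted, precipitated with 50% (NH4)2SO4 at 4 °C, and assayed with 30 mM pyruvate, TPP and FAD at pH 7 for 1 h at 37 °C. Acetoin was read at A520 and normalised to Coomassie protein.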

The target is the same in assay [3]. As to the kind of experiment: Inhibition of in vitro ALS activity in first leaf of the plant grew out Zea mays (maize) seedlings measured at 520 OD/ mg of protein/hr at 400 ug/L at 37 degC. In short, it runs like this:
as §2

The target is the same in assay [4]. As to the kind of experiment: Inhibition of in vitro ALS activity in first leaf of the plant grew out Zea mays (maize) seedlings measured at 520 OD/ mg of protein/hr at 100 ug/L at 37 degC. In short, it runs like this: as §2
The target is the same in assay [5]. As to the kind of experiment: Inhibition of in vitro ALS activity in first leaf of the plant grew out Zea mays (maize) seedlings measured at 520 OD/ mg of protein/hr at 200 ug/L at 37 degC. In short, it runs like this:
as §2

Assay [6] has the same target. As to the kind of experiment: Inhibition of in vitro ALS activity of Zea mays (maize) at 25 mg/L at 37 degC. In short, it runs like this:
as §1

One may read the inhibition as the drop in the measured response relative to a control, in per cent.

T1 sequence (Q41768 whole entry, looked up): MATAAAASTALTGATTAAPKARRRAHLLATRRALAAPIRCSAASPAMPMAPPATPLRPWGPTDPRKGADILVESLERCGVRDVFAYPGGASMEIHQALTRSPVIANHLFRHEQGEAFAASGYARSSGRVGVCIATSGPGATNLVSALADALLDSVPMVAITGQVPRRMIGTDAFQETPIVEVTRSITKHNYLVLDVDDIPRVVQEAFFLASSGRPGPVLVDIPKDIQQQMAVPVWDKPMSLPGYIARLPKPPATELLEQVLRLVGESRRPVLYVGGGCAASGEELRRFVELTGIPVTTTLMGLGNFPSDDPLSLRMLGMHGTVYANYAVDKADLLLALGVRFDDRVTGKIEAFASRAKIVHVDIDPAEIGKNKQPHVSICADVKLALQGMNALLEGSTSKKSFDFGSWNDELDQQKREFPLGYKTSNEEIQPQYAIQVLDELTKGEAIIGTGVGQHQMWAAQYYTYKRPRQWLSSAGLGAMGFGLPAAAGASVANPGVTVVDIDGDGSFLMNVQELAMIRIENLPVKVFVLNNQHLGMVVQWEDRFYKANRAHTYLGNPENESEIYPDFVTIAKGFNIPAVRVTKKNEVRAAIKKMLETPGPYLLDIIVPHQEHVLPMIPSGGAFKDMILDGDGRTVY
T1 sequence (Q41769 whole entry, looked up): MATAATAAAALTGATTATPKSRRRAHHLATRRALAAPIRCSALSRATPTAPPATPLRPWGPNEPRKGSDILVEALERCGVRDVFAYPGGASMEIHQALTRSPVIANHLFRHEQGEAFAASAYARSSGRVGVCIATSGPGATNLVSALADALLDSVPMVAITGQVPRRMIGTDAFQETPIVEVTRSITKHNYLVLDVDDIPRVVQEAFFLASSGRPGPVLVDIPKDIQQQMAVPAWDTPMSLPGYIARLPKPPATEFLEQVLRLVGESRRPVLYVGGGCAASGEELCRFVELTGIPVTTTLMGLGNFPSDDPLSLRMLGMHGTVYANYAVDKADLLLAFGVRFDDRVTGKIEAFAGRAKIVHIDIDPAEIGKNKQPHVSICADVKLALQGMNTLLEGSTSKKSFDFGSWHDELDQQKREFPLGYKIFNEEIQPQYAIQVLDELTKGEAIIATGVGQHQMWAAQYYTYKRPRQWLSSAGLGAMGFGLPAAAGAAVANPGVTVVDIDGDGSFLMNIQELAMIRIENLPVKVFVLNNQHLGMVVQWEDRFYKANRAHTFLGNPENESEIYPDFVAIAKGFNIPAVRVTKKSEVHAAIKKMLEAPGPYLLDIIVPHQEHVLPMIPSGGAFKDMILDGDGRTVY

In assay [1], `CCc1cnc(C2=N[C@](C)(C(C)C)C(=O)N2)c(C(=O)O)c1` came in with an inhibition of 28.9%. The OD in assay [2] was determined as 0.97 h⁻¹; in assay [3] it was 1.56 h⁻¹; in assay [4] it was 7.14 h⁻¹; in assay [5] it was 3.39 h⁻¹. In addition, the inhibition result in assay [6] is “Active”.

The compound `CCc1cnc(C2=N[C@@](C)(C(C)C)C(=O)N2)c(C(=O)O)c1` showed an inhibition in assay [1] of 3.8%. For the same compound, the OD in assay [2] amounted to 2.06 h⁻¹; in assay [3], 3.18 h⁻¹; in assay [4], 7.96 h⁻¹; in assay [5], 6.34 h⁻¹. The inhibition result in assay [6] is “Active”.

In assay [1], `CCc1cnc(C2=NC(C)(C(C)C)C(=O)N2)c(C(=O)O)c1` (racemic) displayed an inhibition of 19.8%. Besides, the OD in assay [2] amounted to 1.9 h⁻¹; in assay [3] it was 2.26 h⁻¹; in assay [4], 7.6 h⁻¹; in assay [5] it was 4.41 h⁻¹. Besides, the inhibition entry in assay [6] was “Active”.
